From ChEMBL document CHEMBL1140546, “3,5-Disubstituted quinolines as novel c-Jun N-terminal kinase inhibitors” (Bioorg Med Chem Lett, 2007)

Molecular target: Mitogen-activated protein kinase 10 (Homo sapiens, UniProt P53779)
Test: Inhibition of JNK3 by HTRF assay
In short: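 JNK3 phosphorylation of biotinylated-ATF2, final 0.3 nM JNK3, 0.4 nM substrate, 1 μM ATP. The phospho-Thr71-ATF-2 product is detected with a Europium-cryptate-labeled anti-phospho-Thr71-ATF-2 antibody. IC50 values are means of three experiments.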

Chain of Mitogen-activated protein kinase 10 (P53779 whole entry): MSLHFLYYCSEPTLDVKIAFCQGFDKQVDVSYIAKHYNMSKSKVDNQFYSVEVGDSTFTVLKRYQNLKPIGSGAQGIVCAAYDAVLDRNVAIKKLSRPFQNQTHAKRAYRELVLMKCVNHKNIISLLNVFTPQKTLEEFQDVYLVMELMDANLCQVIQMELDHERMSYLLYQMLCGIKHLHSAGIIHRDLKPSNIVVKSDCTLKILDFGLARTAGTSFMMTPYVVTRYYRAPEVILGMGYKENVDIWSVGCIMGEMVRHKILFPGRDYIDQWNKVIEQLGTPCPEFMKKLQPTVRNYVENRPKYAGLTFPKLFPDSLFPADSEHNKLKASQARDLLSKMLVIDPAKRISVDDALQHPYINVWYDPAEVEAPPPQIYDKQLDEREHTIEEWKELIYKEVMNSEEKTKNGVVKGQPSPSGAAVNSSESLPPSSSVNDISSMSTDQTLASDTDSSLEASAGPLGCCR

SMILES | IC50
CC(=O)N(C(C)=O)c1ccc(-c2cnc3ccc4ccncc4c3c2)cc1 | 1600 nM
CS(=O)(=O)Nc1ccc(-c2cnc3cccc(Nc4ncccn4)c3c2)cc1 | 480 nM
c1cc2ccc3ncc(-c4ccc(N5CCOCC5)cc4)cc3c2cn1 | 1300 nM
Nc1ccc(-c2cnc3ccc4ccncc4c3c2)cc1 | 510 nM
CS(=O)(=O)Nc1ccc(-c2cnc3cccc(Nc4ccc(Cl)cn4)c3c2)cc1 | 120 nM
CS(=O)(=O)Nc1ccc(-c2cnc3ccc4ccncc4c3c2)cc1 | 930 nM
CS(=O)(=O)N(c1ccc(-c2cnc3ccc4ccncc4c3c2)cc1)S(C)(=O)=O | 210 nM
CS(=O)(=O)Nc1ccc(-c2cnc3cccc(Nc4ncccc4Cl)c3c2)cc1 | 15000 nM

Continued, values first:

IC50 | SMILES
1000 nM | c1ccc(-c2cnc3ccc4ccncc4c3c2)cc1
3600 nM | c1cc2ccc3ncc(-c4ccc(-c5ccn[nH]5)cc4)cc3c2cn1
530 nM | CC(=O)Nc1ccc(-c2cnc3ccc4ccncc4c3c2)cc1
> 20000 nM | c1ccc(-c2ccc(-c3cnc4ccc5ccncc5c4c3)cc2)cc1
